Reference: ChEMBL document CHEMBL1121917, “Structure--activity relationships in a broad-spectrum anthelmintic series. Acid chloride phenylhydrazones. 1. Aryl substitutions and chloride variations” (1981)

Assays:
Mus musculus [1] = organism: Mus musculus; test: Percent clearance of Hymenolepis nana from mouse after oral treatment of 0.47 mg/mouse/day; assay type: functional
Summary of the method: (§1)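 Mice naturally carrying Syphacia obvelata were experimentally infected with Nematospiroides dubius and Hymenolepis nana, then grouped after a 2-week prepatency. Finely ground compound was suspended in aqueous 0.10% carboxymethylcellulose, 0.04% polysorbate 80 and 0.0042% polyparaben, and 0.1 mL was given orally by cannula once daily for 4 days to five mice. Necropsy followed 2 days later, scoring presence or absence of each parasite. Control clearance was subtracted from the treated clearance.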

Mus musculus [2] = organism: Mus musculus; test: Percent clearance of Nematospiroides dubius from mouse after oral treatment of 0.47 mg/mouse/day; assay type: functional; summary of the method: as §1
Ovis aries [3] = test: Percent reduction in Trichuris eggs per gram, after treatment with 100 mg/kg dose of compound perorally in sheep; assay type: functional, Egg; conditions: route oral
Summary of the method: (§2)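 Naturally parasitized lambs, dosed orally either with a suspension by stomach tube or with finely ground compound in gelatin capsules by balling gun. Activity was scored by the clinical test method, meaning a significant fall in helminth egg counts after treatment.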

Ovis aries [4] = test: Percent reduction in Nematodirus eggs per gram, after treatment with 100 mg/kg dose of compound perorally in sheep; assay type: functional, Egg; conditions: route oral
Summary of the method: (§3)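 Naturally parasitized lambs were dosed orally at the stated mg/kg. Dosing was either as a suspension of finely ground compound by stomach tube, or as ground compound weighed into gelatin capsules and given by balling gun. Activity was scored by the clinical test method: the decrease in posttreatment helminth eggs per gram.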

Ovis aries [5] = test: Percent reduction in Strongyloides eggs per gram, after treatment with 100 mg/kg dose of compound perorally in sheep; assay type: functional, Egg; conditions: route oral; summary of the method: as §2
Ovis aries [6] = test: Percent reduction in Oesophagostomum eggs per gram, after treatment with 100 mg/kg dose of compound perorally in sheep; assay type: functional, Egg; conditions: route oral; summary of the method: as §3
Canis familiaris [7] = organism: Canis familiaris; test: Percent reduction in Uncinaria eggs per gram, after oral treatment of 100 mg/dog dose of compound in a single treatment; assay type: functional, Canis lupus familiaris, Egg
Summary of the method: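 Dogs naturally infected with Toxascaris leonina were experimentally infected with mixed Ancylostoma caninum and Uncinaria stenocephala larvae. Finely ground compound was given orally in gelatin capsules. Three egg count determinations were made before and three after treatment in each experiment.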

Ovis aries [8] = test: Percent reduction in Moniezia eggs per gram, after treatment with 100 mg/kg dose of compound perorally in sheep; assay type: functional, Egg; conditions: route oral; summary of the method: as §3
Ovis aries [9] = test: Percent reduction in Trichostrongylus eggs per gram, after treatment with 100 mg/kg dose of compound perorally in sheep; assay type: functional, Egg; conditions: route oral; summary of the method: as §2
Ovis aries [10] = test: Percent reduction in Ostertagia eggs per gram, after treatment with 100 mg/kg dose of compound perorally in sheep; assay type: functional, Egg; conditions: route oral; summary of the method: as §3
Canis familiaris [11] = organism: Canis familiaris; test: Percent reduction in Ancylostoma eggs per gram, after oral treatment of 100 mg/dog dose of compound in a single treatment; assay type: functional, Canis lupus familiaris, Egg
Summary of the method: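 Dogs naturally infected with Toxascaris leonina were experimentally infected with mixed Ancylostoma caninum and Uncinaria stenocephala larvae. Finely ground compound was given orally in gelatin capsules. Fecal egg counts were taken three times before and three times after treatment, and activity was taken as the fall in egg counts.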

Mus musculus [12] = organism: Mus musculus; test: Percent clearance of Nematospiroides dubius from mouse after oral treatment of 7.5 mg/mouse/day; assay type: functional; summary of the method: as §1
Ovis aries [13] = test: Percent reduction in Haemonchus eggs per gram, after treatment with 100 mg/kg dose of compound perorally in sheep; assay type: functional, Egg; conditions: route oral
Summary of the method: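 Naturally parasitized lambs received compound orally, either as the aqueous suspension by stomach tube or as finely ground powder in gelatin capsules by balling gun. Activity was judged by the clinical test method, as a significant decrease in posttreatment helminth egg counts.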

Compound	Parasite_Clearance (Mus musculus [1]) [%]	Parasite_Clearance (Mus musculus [2]) [%]	Reduction (Ovis aries [3]) [%]	Reduction (Ovis aries [4]) [%]	Reduction (Ovis aries [5]) [%]	Reduction (Ovis aries [6]) [%]	Reduction (Canis familiaris [7]) [%]	Reduction (Ovis aries [8]) [%]	Reduction (Ovis aries [9]) [%]	Reduction (Ovis aries [10]) [%]	Reduction (Canis familiaris [11]) [%]	Parasite_Clearance (Mus musculus [12]) [%]	Reduction (Ovis aries [13]) [%]
Cl/C(=N\Nc1ccccc1)c1ccc(Br)cc1	100	100	–	–	–	–	–	–	–	–	–	–	–
O=[N+]([O-])c1ccc(N/N=C(\Cl)c2ccccc2)cc1	–	–	100	0	58	0	0	100	57	33	0	0	0
